Laboratory results taken from ChEMBL document CHEMBL4706666, “Targeting Cysteine Located Outside the Active Site: An Effective Strategy for Covalent ALKi Design” (J Med Chem, 2021).
Blank lines part the entries; values can stand above or below the molecule they belong to. Active and inactive are the calls of the source. The calls are words filed in the database; no cut-off is given here.

Tests used:
[1] = biological target: T1, ALK tyrosine kinase receptor (Homo sapiens, UniProt Q9UM73); test: Inhibition of N-terminal GST tagged human ALK cytoplasmic domain (1058 to 1620 residues) expressed in Sf21 cells at 20 nM incubated for 10 mins by mobility shift assay
Target sequence in this assay (Q9UM73 19-1620 limits assumed): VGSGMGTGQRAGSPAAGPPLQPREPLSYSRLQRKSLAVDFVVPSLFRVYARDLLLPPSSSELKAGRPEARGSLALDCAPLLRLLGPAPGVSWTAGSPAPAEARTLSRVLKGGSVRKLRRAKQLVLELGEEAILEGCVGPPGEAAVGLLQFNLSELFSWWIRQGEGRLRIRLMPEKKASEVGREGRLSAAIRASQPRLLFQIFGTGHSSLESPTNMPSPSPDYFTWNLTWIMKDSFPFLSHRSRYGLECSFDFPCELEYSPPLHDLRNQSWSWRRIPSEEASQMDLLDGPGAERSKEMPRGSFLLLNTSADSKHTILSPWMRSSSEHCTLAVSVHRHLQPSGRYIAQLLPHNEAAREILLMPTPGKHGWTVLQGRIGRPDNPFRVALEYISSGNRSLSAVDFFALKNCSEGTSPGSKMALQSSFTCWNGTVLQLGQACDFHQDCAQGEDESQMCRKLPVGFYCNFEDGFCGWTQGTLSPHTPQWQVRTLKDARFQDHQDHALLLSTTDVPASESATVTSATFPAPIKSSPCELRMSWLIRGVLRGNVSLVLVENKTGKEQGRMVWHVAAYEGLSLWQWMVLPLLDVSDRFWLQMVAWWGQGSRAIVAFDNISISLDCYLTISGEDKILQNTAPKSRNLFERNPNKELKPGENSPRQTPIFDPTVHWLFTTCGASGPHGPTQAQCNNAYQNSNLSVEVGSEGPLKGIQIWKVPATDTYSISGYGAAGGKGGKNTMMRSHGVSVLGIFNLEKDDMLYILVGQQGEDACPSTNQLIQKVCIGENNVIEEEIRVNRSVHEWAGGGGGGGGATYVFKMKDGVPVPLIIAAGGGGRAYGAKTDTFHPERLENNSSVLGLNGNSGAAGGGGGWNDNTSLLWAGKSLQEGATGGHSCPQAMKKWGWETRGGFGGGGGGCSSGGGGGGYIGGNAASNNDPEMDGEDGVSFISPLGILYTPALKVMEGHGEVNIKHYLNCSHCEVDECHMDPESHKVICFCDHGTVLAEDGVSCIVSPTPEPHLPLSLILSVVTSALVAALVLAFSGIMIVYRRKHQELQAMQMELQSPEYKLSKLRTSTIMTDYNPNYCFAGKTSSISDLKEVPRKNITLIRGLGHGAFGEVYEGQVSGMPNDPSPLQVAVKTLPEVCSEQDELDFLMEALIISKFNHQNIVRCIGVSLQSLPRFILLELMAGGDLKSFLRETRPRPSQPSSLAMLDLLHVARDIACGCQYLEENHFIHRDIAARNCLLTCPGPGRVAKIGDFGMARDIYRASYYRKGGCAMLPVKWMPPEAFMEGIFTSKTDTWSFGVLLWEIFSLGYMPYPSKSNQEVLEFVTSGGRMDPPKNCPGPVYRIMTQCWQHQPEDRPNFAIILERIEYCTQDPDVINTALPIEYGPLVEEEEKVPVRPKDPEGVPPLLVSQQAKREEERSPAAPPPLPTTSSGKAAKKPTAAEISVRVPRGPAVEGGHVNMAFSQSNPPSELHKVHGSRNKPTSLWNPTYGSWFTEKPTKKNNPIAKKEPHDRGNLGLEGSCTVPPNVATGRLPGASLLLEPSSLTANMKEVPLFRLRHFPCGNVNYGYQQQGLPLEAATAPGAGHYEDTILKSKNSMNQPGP

[2] = biological target: T1, ALK tyrosine kinase receptor; test: Inhibition of N-terminal GST tagged human ALK cytoplasmic domain (1058 to 1620 residues) expressed in Sf21 cells at 200 nM incubated for 10 mins by mobility shift assay
Target sequence in this assay (Q9UM73 19-1620 limits assumed): as above

NCI-H3122 [3] = test: Antiproliferative activity against human NCI-H3122 cells assessed as reduction in cell viability incubated for 72 hrs by MTT assay; settings: NCI-H3122, 72 h
NCI-H3122 [4] = test: Antitumor activity against human NCI-H3122 cells xenografted in Balb/c nude mouse assessed as tumor growth inhibition at 20 mg/kg/day, po and measured 15 days post treatment by vernier caliper method relative to control; assay type: functional; settings: 360 h, time 15 day, read-out: TGI
How it was run: (§1)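 Female BALB/c nude mice, 6−7 weeks old and 18−22 g, were implanted sc with 5 × 10⁶ exponential-phase H3122 cells in 0.1 mL serum- and antibiotic-free medium. At 150−200 mm³ they were randomized (6 per group) and dosed orally once daily at 10, 20 or 50 mg/kg in 10% NMP/90% PEG300, with a vehicle group. Body weight and caliper tumor volume (a × b²/2) were recorded every 3 days. TGI versus vehicle was determined after 15 days.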

[5] = tested on: ALK tyrosine kinase receptor (Homo sapiens), Q9UM73 [L1196M]; settings: Sf21, dose 200.0 nM, time 10.0 min
L02 = test: Antiproliferative activity against human L02 cells assessed as reduction in cell viability at 5 uM incubated for 72 hrs by MTT assay relative to Ceritinib; assay type: cell-based; settings: l02, 72 h
How it was run: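 Normal human liver LO2 cells were grown at 37 °C, 5% CO₂ with 10% FBS and seeded at 2−5 × 10³ per well for 24 h. Compound was added at 5 μM for 72 h, followed by MTT for 1−4 h and absorbance read at 450 nm. Inhibition rate was taken from OD.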

[6] = biological target: T1, ALK tyrosine kinase receptor; test: Inhibition of N-terminal GST tagged human ALK cytoplasmic domain (1058 to 1620 residues) expressed in Sf21 cells by mobility shift assay
How it was run: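 Wild-type ALK, kinase substrate and ATP at Km were combined with compound in kinase buffer and incubated 10 min at room temperature. Read-out was by mobility shift, and IC50 was derived by curve fitting.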
Target sequence in this assay (Q9UM73 whole entry, the tested form may be a part): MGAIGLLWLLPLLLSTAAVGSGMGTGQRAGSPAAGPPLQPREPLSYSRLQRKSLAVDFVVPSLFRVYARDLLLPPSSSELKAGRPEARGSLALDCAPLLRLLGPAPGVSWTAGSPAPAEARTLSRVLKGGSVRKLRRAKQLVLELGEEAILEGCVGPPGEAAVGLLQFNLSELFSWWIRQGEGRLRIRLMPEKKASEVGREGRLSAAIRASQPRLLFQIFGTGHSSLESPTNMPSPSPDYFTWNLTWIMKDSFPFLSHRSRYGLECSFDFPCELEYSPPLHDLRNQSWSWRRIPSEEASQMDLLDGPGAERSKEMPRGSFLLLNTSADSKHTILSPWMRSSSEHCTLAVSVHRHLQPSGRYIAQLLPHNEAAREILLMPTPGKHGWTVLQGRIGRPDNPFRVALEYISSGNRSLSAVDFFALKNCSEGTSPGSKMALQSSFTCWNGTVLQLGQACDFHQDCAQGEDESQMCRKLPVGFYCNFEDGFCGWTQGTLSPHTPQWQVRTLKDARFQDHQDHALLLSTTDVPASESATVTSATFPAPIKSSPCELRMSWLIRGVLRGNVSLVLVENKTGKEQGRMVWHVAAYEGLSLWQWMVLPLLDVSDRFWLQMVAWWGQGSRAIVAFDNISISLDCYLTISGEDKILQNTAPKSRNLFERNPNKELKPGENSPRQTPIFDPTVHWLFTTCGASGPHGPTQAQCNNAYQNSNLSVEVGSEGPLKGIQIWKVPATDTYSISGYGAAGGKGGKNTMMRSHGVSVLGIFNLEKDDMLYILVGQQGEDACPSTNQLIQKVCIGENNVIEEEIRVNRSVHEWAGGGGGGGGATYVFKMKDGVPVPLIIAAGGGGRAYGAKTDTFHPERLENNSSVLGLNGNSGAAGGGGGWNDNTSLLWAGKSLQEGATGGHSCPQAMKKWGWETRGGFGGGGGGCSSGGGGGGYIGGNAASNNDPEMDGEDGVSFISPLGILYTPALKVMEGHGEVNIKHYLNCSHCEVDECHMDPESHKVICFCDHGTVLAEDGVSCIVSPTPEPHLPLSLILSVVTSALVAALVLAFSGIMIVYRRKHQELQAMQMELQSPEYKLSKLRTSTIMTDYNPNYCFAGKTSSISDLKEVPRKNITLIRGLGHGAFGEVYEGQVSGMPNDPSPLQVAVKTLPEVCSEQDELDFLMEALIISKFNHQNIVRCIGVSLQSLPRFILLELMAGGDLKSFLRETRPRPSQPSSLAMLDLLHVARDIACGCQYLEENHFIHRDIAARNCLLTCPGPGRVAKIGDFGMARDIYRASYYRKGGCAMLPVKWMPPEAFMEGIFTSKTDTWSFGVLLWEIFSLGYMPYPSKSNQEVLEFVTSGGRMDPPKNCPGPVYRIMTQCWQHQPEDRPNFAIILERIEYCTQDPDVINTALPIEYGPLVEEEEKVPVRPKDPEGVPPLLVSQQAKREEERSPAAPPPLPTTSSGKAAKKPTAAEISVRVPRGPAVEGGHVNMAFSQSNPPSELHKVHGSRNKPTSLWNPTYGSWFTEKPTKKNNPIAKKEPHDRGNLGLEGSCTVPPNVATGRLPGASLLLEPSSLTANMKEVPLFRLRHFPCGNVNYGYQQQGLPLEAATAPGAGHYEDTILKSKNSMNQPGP

[7] = biological target: T2, Receptor-type tyrosine-protein kinase FLT3 (Homo sapiens, UniProt P36888); test: Inhibition of FLT3 (unknown origin)
T2 sequence (P36888 whole entry): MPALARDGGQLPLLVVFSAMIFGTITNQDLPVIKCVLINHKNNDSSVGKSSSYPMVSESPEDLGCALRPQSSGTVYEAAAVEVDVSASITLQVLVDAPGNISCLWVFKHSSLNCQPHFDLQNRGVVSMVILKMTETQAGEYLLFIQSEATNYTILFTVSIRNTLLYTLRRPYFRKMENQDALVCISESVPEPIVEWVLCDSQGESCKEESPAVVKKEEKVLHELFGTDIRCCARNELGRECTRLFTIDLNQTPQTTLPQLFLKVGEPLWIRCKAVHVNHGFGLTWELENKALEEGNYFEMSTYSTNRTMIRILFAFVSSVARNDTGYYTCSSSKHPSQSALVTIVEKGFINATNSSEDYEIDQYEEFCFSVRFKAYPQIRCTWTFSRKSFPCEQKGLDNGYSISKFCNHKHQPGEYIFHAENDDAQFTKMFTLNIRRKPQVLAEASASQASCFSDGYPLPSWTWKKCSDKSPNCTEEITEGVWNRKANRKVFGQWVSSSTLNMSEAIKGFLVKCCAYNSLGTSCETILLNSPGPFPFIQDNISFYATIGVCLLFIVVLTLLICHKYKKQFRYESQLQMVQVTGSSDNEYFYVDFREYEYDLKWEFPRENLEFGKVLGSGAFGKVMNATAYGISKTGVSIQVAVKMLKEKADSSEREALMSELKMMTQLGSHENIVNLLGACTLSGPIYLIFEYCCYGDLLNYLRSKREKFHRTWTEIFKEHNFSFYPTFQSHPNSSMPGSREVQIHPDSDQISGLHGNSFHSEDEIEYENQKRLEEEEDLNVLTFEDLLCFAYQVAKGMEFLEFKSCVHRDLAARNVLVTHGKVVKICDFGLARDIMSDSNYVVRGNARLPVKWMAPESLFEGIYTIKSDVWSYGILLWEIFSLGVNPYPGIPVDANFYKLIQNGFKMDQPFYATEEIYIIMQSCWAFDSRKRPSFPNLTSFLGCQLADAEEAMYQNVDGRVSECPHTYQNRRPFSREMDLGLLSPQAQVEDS

[8] = biological target: Fibroblast growth factor receptor 2 (Homo sapiens, UniProt P21802); test: Inhibition of FGFR2 (unknown origin)
[9] = Binding affinity to L-cysteine assessed as molecular mass incubated for 8 hrs by LC-MS analysis
How it was run: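 L-cysteine incubated in water with a 5-fold molar excess of compound (or DMSO) for 8 h at 4 °C; reaction mixtures analysed by LC–MS on an ion trap mass spectrometer to detect adduct mass.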

[10] = biological target: T1, ALK tyrosine kinase receptor; test: Inhibition of ALK phosphorylation in human NCI-H3122 cells at 10 to 500 nM incubated for 24 hrs by western blot analysis; assay type: cell-based; settings: dose 10-500 nM
How it was run: (§2)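 H3122 cells were exposed for 24 h at 37 °C to 0, 10, 50, 200 or 500 nM, then lysed in RIPA buffer with protease/phosphatase inhibitors and 1 mM PMSF. Protein was BCA-normalized and run on SDS−PAGE to PVDF. Primary antibodies were applied overnight at 4 °C in 5% BSA/TBST, then HRP secondary (1/5000, 1 h). Detection was by chemiluminescence.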
Target sequence in this assay (Q9UM73 19-1620 limits assumed): as the sequence (Q9UM73 19-1620 limits assumed) above

[11] = biological target: T1, ALK tyrosine kinase receptor; test: Inhibition of ALK in human NCI-H3122 cells assessed as decrease in phosphorylation of AKT at 10 to 500 nM incubated for 24 hrs by western blot analysis; assay type: cell-based; settings: dose 10-500 nM; how it was run: as §2
Target sequence in this assay (Q9UM73 19-1620 limits assumed): as above

[12] = biological target: T1, ALK tyrosine kinase receptor; test: Inhibition of ALK in human NCI-H3122 cells assessed as decrease in STAT3 expression levels at 10 to 500 nM incubated for 24 hrs by western blot analysis; assay type: cell-based; settings: dose 10-500 nM; how it was run: as §2
Target sequence in this assay (Q9UM73 19-1620 limits assumed): as above

[13] = biological target: T1, ALK tyrosine kinase receptor; test: Inhibition of ALK in human NCI-H3122 cells assessed as downregulation of AKT expression levels at 10 to 500 nM incubated for 24 hrs by western blot analysis; assay type: cell-based; settings: dose 10-500 nM; how it was run: as §2
Target sequence in this assay (Q9UM73 19-1620 limits assumed): as above

[14] = biological target: T1, ALK tyrosine kinase receptor; test: Inhibition of ALK in human NCI-H3122 cells assessed as downregulation of STAT3 phosphorylation levels at 10 to 500 nM incubated for 24 hrs by western blot analysis; assay type: cell-based; settings: dose 10-500 nM; how it was run: as §2
[15] = Clearance in Sprague-Dawley rat at 1 mg/kg, iv measured upto 24 hrs by LC-MS/MS analysis; assay type: ADME, organism-based; settings: in vivo
How it was run: (§3)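 Male SD rats (200−220 g, n = 3 per group) received 1 mg/kg iv in 5% DMA/10% Solutol HS 15/85% saline, or 10 mg/kg orally in 0.5% CMC-Na. Jugular-vein blood was drawn to 24 h, and plasma was kept at −80 °C. Plasma levels were quantified by LC−MS/MS (LLOQ 1 ng/mL), and parameters were derived by noncompartmental analysis.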

[16] = Volume of distribution at steady state in Sprague-Dawley rat at 1 mg/kg, iv measured upto 24 hrs by LC-MS/MS analysis; assay type: ADME, organism-based; settings: in vivo, read-out: Vdss; how it was run: as §3
[17] = Tmax in Sprague-Dawley rat at […] measured upto 24 hrs by LC-MS/MS analysis; assay type: ADME, organism-based; settings: in vivo
[18] = Cmax in Sprague-Dawley rat at […] measured upto 24 hrs by LC-MS/MS analysis; assay type: ADME, organism-based; parameters: route intravenous, dose 1 mg/kg, time <=24; settings: in vivo
[19] = AUC (0 to infinity) in Sprague-Dawley rat at 10 mg/kg, po measured upto 24 hrs by LC-MS/MS analysis; assay type: ADME, organism-based; parameters: route oral, dose 10 mg/kg, time <=24; settings: in vivo; how it was run: as §3
[20] = Half life in Sprague-Dawley rat at 10 mg/kg, po measured upto 24 hrs by LC-MS/MS analysis; assay type: ADME, organism-based; settings: in vivo; how it was run: as §3
[21] = Oral bioavailability in Sprague-Dawley rat at 10 mg/kg measured upto 24 hrs by LC-MS/MS analysis; assay type: ADME, organism-based; settings: in vivo; how it was run: as §3
NCI-H3122 [22] = test: Antitumor activity against human NCI-H3122 cells xenografted in Balb/c nude mouse assessed as tumor growth inhibition administered orally and measured every 3 days for 15 days by vernier caliper method; assay type: functional, cell-based; settings: time 15.0 day; how it was run: as §1
NCI-H3122 [23] = test: Antitumor activity against human NCI-H3122 cells xenografted in Balb/c nude mouse assessed as tumor growth inhibition at 10 mg/kg/day, po and measured 15 days post treatment by vernier caliper method relative to control; assay type: functional; settings: 360 h, time 15 day, read-out: TGI; how it was run: as §1
NCI-H3122 [24] = test: Antitumor activity against human NCI-H3122 cells xenografted in Balb/c nude mouse assessed as tumor growth inhibition at 50 mg/kg/day, po and measured 15 days post treatment by vernier caliper method relative to control; assay type: functional; settings: 360 h, time 15 day, read-out: TGI; how it was run: as §1
[25] = Toxicity in Balb/c mouse xenografted with human NCI-H3122 cells assessed as change in body weight at 10 to 50 mg/kg/day, po and measured every 3 days for 15 days; assay type: organism-based; settings: in vivo, 360 h, dose 10-50 mg/kg/day, time 15 day; how it was run: as §1
[26] = biological target: T1, ALK tyrosine kinase receptor; test: Covalent inhibition of N-terminal GST tagged human ALK cytoplasmic domain (1058 to 1620 residues) expressed in Sf21 cells in presence of high ATP levels
Target sequence in this assay (Q9UM73 whole entry, the tested form may be a part): as the sequence (Q9UM73 whole entry, the tested form may be a part) above

Chain of ALK tyrosine kinase receptor (Homo sapiens), Q9UM73 [L1196M] (Q9UM73 whole entry L1196M, looked up): as the sequence (Q9UM73 whole entry, the tested form may be a part) above, with L1196M counted along it
Chain of Fibroblast growth factor receptor 2 (P21802 whole entry): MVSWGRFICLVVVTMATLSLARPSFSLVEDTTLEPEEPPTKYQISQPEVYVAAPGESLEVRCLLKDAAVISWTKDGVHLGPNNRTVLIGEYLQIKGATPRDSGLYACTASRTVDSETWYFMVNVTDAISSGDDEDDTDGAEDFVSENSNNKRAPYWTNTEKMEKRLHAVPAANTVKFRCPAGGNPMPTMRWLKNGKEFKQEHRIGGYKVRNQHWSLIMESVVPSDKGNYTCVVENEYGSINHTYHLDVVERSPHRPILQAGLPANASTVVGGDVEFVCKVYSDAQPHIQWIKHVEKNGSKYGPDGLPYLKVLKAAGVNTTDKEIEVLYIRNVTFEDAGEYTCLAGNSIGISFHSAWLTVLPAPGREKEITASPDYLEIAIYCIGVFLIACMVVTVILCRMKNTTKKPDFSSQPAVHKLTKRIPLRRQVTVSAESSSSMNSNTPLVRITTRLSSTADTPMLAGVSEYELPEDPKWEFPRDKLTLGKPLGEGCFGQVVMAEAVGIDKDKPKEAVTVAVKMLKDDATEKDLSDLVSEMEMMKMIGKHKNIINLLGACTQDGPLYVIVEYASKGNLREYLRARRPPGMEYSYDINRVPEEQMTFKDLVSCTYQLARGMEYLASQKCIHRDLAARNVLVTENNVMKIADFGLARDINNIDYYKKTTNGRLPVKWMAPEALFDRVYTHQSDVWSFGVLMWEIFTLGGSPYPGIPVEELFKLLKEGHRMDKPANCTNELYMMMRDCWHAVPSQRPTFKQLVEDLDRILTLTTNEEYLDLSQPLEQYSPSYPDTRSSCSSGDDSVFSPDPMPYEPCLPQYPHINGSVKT

inhibition [1]: Active | inhibition [2]: Active
Structure (SMILES): C=CC(=O)NCCOCCOCCNC(=O)CCN1CCC(c2cc(OC(C)C)c(Nc3ncc(Cl)c(Nc4ccccc4S(=O)(=O)C(C)C)n3)cc2C)CC1

IC50 (NCI-H3122 [3]): 1100 nM | inhibition [5]: Active
Structure (SMILES): Cc1cc(Nc2ncc(Cl)c(Nc3ccccc3S(=O)(=O)C(C)C)n2)c(OC(C)C)cc1C1CCNCC1 [CERITINIB]
inhibition in vivo at 20 mg/kg/day (NCI-H3122 [4]): 34%

IC50 (NCI-H3122 [3]): 720 nM | inhibition [1]: Active | inhibition [2]: Active
Structure (SMILES): C=CC(=O)NCCCCCCCCNC(=O)CCN1CCC(c2cc(OC(C)C)c(Nc3ncc(Cl)c(Nc4ccccc4S(=O)(=O)C(C)C)n3)cc2C)CC1
Activity (L02): Non-Toxic

IC50 [6]: 13.2 nM
Structure (SMILES): CCC(=O)NCCOCCNC(=O)CCN1CCC(c2cc(OC(C)C)c(Nc3ncc(Cl)c(Nc4ccccc4S(=O)(=O)C(C)C)n3)cc2C)CC1

IC50 (NCI-H3122 [3]): 750 nM | inhibition [1]: Active | inhibition [2]: Active
Structure (SMILES): C=CC(=O)NCCCCCCNC(=O)CCN1CCC(c2cc(OC(C)C)c(Nc3ncc(Cl)c(Nc4ccccc4S(=O)(=O)C(C)C)n3)cc2C)CC1
Activity (L02): Non-Toxic

IC50 (NCI-H3122 [3]): 610 nM | inhibition [1]: Active | inhibition [2]: Active
Structure (SMILES): C=CC(=O)NCCOCCOCCOCCNC(=O)CCN1CCC(c2cc(OC(C)C)c(Nc3ncc(Cl)c(Nc4ccccc4S(=O)(=O)C(C)C)n3)cc2C)CC1
Activity (L02): Non-Toxic

inhibition [1]: Active | inhibition [2]: Active
Structure (SMILES): C=CC(=O)NCCCCNC(=O)CCN1CCC(c2cc(OC(C)C)c(Nc3ncc(Cl)c(Nc4ccccc4S(=O)(=O)C(C)C)n3)cc2C)CC1

IC50 (NCI-H3122 [3]): 1140 nM | inhibition [1]: Active | inhibition [2]: Active
Structure (SMILES): C=CC(=O)NCCCNC(=O)CCN1CCC(c2cc(OC(C)C)c(Nc3ncc(Cl)c(Nc4ccccc4S(=O)(=O)C(C)C)n3)cc2C)CC1
Activity (L02): Non-Toxic

IC50 (NCI-H3122 [3]): 150 nM | IC50 [6]: 0.5 nM | IC50 [7]: 875 nM | IC50 [8]: > 1000 nM | Activity [9]: 891 Da | inhibition [10]: Active | inhibition [11]: Active | inhibition [12]: Active | inhibition [13]: Active | inhibition [14]: Active | clearance [15]: 17 mL/min/kg | Vd [16]: 2.81 L/kg | Tmax [17]: 2.67 h | Cmax [18]: 157 ng/mL | AUC(0-inf) [19]: 859 ng·h/mL | half-life [20]: 2.89 h | bioavailability [21]: 12.1% | inhibition [1]: Active | inhibition [2]: Active | inhibition [5]: Active | IC50 [26]: 1.4 nM
Structure (SMILES): C=CC(=O)NCCOCCNC(=O)CCN1CCC(c2cc(OC(C)C)c(Nc3ncc(Cl)c(Nc4ccccc4S(=O)(=O)C(C)C)n3)cc2C)CC1
TGI (NCI-H3122 [22]): Dose-dependent effect | inhibition in vivo at 10 mg/kg/day (NCI-H3122 [23]): 39.7% | inhibition in vivo at 20 mg/kg/day (NCI-H3122 [4]): 49.7% | inhibition in vivo at 50 mg/kg/day (NCI-H3122 [24]): 62% | Activity [25]: Non-Toxic | Activity (L02): Non-Toxic
